One data set relates to HPAC. The experiment in a line: Cytotoxicity against human HPAC cell line. In kind it is functional, cell-based. An outline of the steps:
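Human pancreatic ductal carcinoma HPAC cells grown in 1:1 DMEM/Ham's F-12 with 10% FBS at 37 °C, seeded at 2 × 10^3 cells/well. After 24 h, compounds were added from DMSO stocks (final DMSO 0.1%) for 72 h. WST-1 was then added for 3 h at 37 °C and absorbance read at 450 nm.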

Data set [1] has as its system Mus musculus. The experiment in a line: Toxicity in BALB/c mouse at 0.5 mg/kg, ip. In kind it is organism-based. The settings on record: in vivo. On the set-up: dose 0.5 mg/kg, route intraperitoneal.
The subject of data set [2] is Mus musculus. The experiment in a line: Hepatic toxicity in BALB/c mouse at 0.5 mg/kg, ip. Also noted: dose 0.5 mg/kg, route intraperitoneal. In kind it is organism-based. The note with it: in vivo.

What is called IC50 is the concentration at which inhibition is half-maximal. Low readings indicate higher potency, high ones lower potency. With `CCC(=C/[C@H](C)C/C=C/C(C)=C/[C@@H](CO)C(=O)[C@@H](C)[C@H](O)[C@@H](C)C/C(C)=C/C(=O)O)/C=C/[C@H]1CC(C)=CC(=O)O1`, the half-inhibitory concentration (IC50) in the data set on HPAC is 0.309 nM. Also, the Activity entry with Mus musculus [1] and in the data set with Mus musculus [2] was “Non-toxic” in each case.
